According to ChEMBL document CHEMBL4007441, “Novel Design of Heptad Amphiphiles To Enhance Cell Selectivity, Salt Resistance, Antibiofilm Properties and Their Membrane-Disruptive Mechanism” (J Med Chem, 2017):
Calls of active or inactive are those of the source. The calls are words filed in the database; no cut-off is given here.

Legend:
[1] = system: Lipopolysaccharide (LPS); test: Inhibition of BODIPY-TR-cadaverine binding to Pseudomonas aeruginosa 10 LPS by fluorescence spectrophotometric analysis
[2] = system: Pseudomonas aeruginosa; test: Antibacterial activity against Pseudomonas aeruginosa ATCC 27853 assessed as induction of outer membrane permeabilization by measuring NPN uptake by spectrofluorophotometric analysis; format: functional
In short: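 Exponential-phase cells were washed in HEPES pH 7.4 with 5 mM glucose and diluted to about 10^5 CFU/mL. NPN was added at 10 µM final, then peptide at varying concentrations. Fluorescence (ex 350/em 420 nm) was followed to plateau. Values are % NPN uptake relative to polymyxin B at 10 mg/L (100%). Three experiments, duplicates.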

[3] = system: Lipopolysaccharide (LPS); test: Binding affinity to Pseudomonas aeruginosa ATCC 27853 LPS by SPR spectroscopic analysis
In short: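 Biacore SPR. Peptides were amine-coupled to CM5 chips at 20 µg/mL in 10 mM acetate pH 6.0, giving about 1300 RU. LPS at 3.125–12.5 µg/mL in 20 mM Tris/100 mM NaCl pH 7.4 was flowed at 10 µL/min. Surfaces were regenerated with 50 mM NaOH plus 0.05% SDS. Three independent runs.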

[4] = system: Pseudomonas aeruginosa; test: Antibacterial activity against Pseudomonas aeruginosa 25349 clinical isolate after 18 hrs by broth microdilution method; format: functional; details: Pseudomonas aeruginosa, 25349, 18 h
[5] = system: RAW264.7; test: Inhibition of LPS-induced TLR4 negative regulation in mouse RAW264.7 cells at 10 mg/L after 18 hrs by Western blot analysis; format: functional, cell-based
In short: (§1)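 Western blot of RAW264.7 lysates after 18 h with LPS at 100 ng/mL, with or without peptide at 10 mg/L. Lysates were run on 8% or 12% SDS-PAGE, transferred to PVDF and blocked in 5% milk/TBST. Primary antibodies were applied at 4 °C overnight, then HRP secondary and ECL detection. β-actin was the loading control.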

[6] = system: Pseudomonas aeruginosa; test: Antibiofilm activity in Pseudomonas aeruginosa ATCC 27853 assessed as reduction in biomass after 24 hrs by crystal violet staining-based method; format: functional
In short: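 Overnight culture was diluted 1:100 and grown 24 h at 37 °C to form biofilms. Loose cells were removed and fresh broth added with peptide at 1×, 4× or 8× MIC for another 24 h. Biofilms were stained with 0.1% crystal violet for 10 min, washed, and dye extracted in 95% ethanol before reading absorbance. Results are % of untreated biofilm; three repeats in duplicate, mean ± SD.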

[7] = system: Pseudomonas aeruginosa; test: Antibacterial activity against Pseudomonas aeruginosa CICC 21630 after 18 hrs by broth microdilution method; format: functional; details: CICC 21630, 18 h
In short: (§2)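 Broth microdilution in Mueller-Hinton broth. Exponential-phase bacteria (37 °C, 220 rpm shaking) were diluted to about 1 × 10^6 CFU/mL and mixed 1:1 with two-fold serial peptide dilutions. MIC is the lowest concentration with no visible turbidity after 18 h at 37 °C. Controls were uninoculated MHB and untreated culture. Run at least three times, two replicates each.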

[8] = system: Escherichia coli; test: microbe, parasite or virus in culture; details: ATCC 25922, 18 h
[9] = system: Pseudomonas aeruginosa; test: Antibacterial activity against Pseudomonas aeruginosa ATCC 27853 after 18 hrs in presence of NH4Cl by broth microdilution method; format: functional; details: ATCC 27853, 18 h
In short: (§3)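 Broth microdilution MIC against ATCC 27853 in Mueller-Hinton broth with added salt at final concentrations: NaCl 150 mM, KCl 4.5 mM, NH4Cl 6 µM, ZnCl2 8 µM, FeCl3 4 µM. Inoculum about 1 × 10^6 CFU/mL from exponential phase, mixed 1:1 with two-fold peptide dilutions. MIC read as no visible turbidity after 18 h at 37 °C.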

[10] = system: Pseudomonas aeruginosa; test: Antibacterial activity against Pseudomonas aeruginosa CICC 10419 after 18 hrs by broth microdilution method; format: functional; details: CICC 10419, 18 h
In short: as §2

[11] = system: Pseudomonas aeruginosa; test: Antibacterial activity against Pseudomonas aeruginosa ATCC 27853 after 18 hrs in presence of KCl by broth microdilution method; format: functional; details: ATCC 27853, 18 h
In short: as §3

[12] = system: RAW264.7; test: Downregulation of LPS-induced TNF-alpha mRNA expression in mouse RAW264.7 cells at 10 mg/L after 18 hrs by real-time PCR analysis; format: functional, cell-based
In short: (§4)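 qRT-PCR: RAW264.7 cells were stimulated with LPS (100 ng/mL) with or without peptide at 10 mg/L for 18 h at 37 °C. Total RNA was taken up with TRIzol. Transcript levels were normalized to GAPDH and expressed as fold change versus untreated cells. Three experiments, triplicates each.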

[13] = system: RAW264.7; test: Downregulation of LPS-induced IL-1beta mRNA expression in mouse RAW264.7 cells at 10 mg/L after 18 hrs by real-time PCR analysis; format: functional, cell-based
In short: as §4

[14] = system: Pseudomonas aeruginosa; test: Antibiofilm activity against Pseudomonas aeruginosa ATCC 27853 assessed as reduction in cell density of biofilm at 4 times MIC after 1 hr by SEM analysis; format: functional
In short: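 Biofilm imaging: biofilms grown on sterile coverslips in 12-well wells were treated with peptides at 4 × MIC for 1 h, then fixed overnight in 2.5% glutaraldehyde and viewed by SEM. Untreated control. At least three repeats.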

[15] = system: Pseudomonas aeruginosa; test: Antibacterial activity against Pseudomonas aeruginosa CICC 21625 after 18 hrs by broth microdilution method; format: functional; details: CICC 21625, 18 h
In short: as §2

[16] = system: Staphylococcus aureus; test: Antibacterial activity against Staphylococcus aureus ATCC 29213 after 18 hrs by broth microdilution method; format: functional; details: ATCC 29213, 18 h
In short: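 Broth microdilution. Exponential-phase bacteria grown in MHB at 37 °C, diluted to about 1 × 10^6 CFU/mL in MHB and mixed 1:1 with two-fold dilutions of peptide. MIC is the lowest concentration with no visible turbidity after 18 h at 37 °C. Controls were uninoculated broth and peptide-free culture. At least three repeats, duplicates each.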

[17] = system: RAW264.7; test: Inhibition of LPS-induced IkappaB-alpha protein degradation in mouse RAW264.7 cells at 10 mg/L after 18 hrs by Western blot analysis; format: functional, cell-based
In short: as §1

[18] = system: Pseudomonas aeruginosa; test: Drug uptake in Pseudomonas aeruginosa ATCC 27853 treated with FITC-labeled compound at MIC after 30 mins by confocal fluorescence microscopy; format: ADME; details: 0.5 h
In short: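 Cells were pelleted at 5,000 g for 5 min, washed three times in PBS, smeared and imaged by confocal microscopy with 488 nm excitation.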

[19] = system: Pseudomonas aeruginosa; test: Antibacterial activity against Pseudomonas aeruginosa ATCC 27853 after 18 hrs in presence of NaCl by broth microdilution method; format: functional; details: ATCC 27853, 18 h
In short: as §3

[20] = system: Pseudomonas aeruginosa; test: Antibacterial activity against Pseudomonas aeruginosa ATCC 27853 after 18 hrs in presence of FeCl3 by broth microdilution method; format: functional; details: ATCC 27853, 18 h
In short: as §3

[21] = system: Pseudomonas aeruginosa; test: Antibacterial activity against Pseudomonas aeruginosa ATCC 27853 after 18 hrs by broth microdilution method; format: functional; details: ATCC 27853, 18 h
In short: as §2

[22] = system: RAW264.7; test: Inhibition of LPS-induced iNOS expression in mouse RAW264.7 cells at 10 mg/L after 18 hrs by Western blot analysis; format: functional, cell-based
In short: as §1

[23] = system: Pseudomonas aeruginosa; test: Antibacterial activity against ceftazidime-resistant Pseudomonas aeruginosa 11431 after 18 hrs by broth microdilution method; format: functional; details: Pseudomonas aeruginosa, 11431, 18 h
In short: as §2

[24] = system: RAW264.7; test: Downregulation of LPS-induced IL-6 mRNA expression in mouse RAW264.7 cells at 10 mg/L after 18 hrs by real-time PCR analysis; format: functional, cell-based
In short: as §4

Substance	Activity [1]	Activity [2]	Activity [3]	MIC [4]	inhibition [5]	Activity [6]	MIC [7]	MIC [8]	MIC [9]	MIC [10]	MIC [11]	Activity [12]	Activity [13]	Activity [14]	MIC [15]	MIC [16]	inhibition [17]	Drug uptake [18]	MIC [19]	MIC [20]	further results
H-LRRLRRRWWRRRLRRL-NH2	Dose-dependent effect	Dose-dependent effect	Dose-dependent effect	16 µg/mL	Active	Dose-dependent effect	8 µg/mL	16 µg/mL	8 µg/mL	16 µg/mL	8 µg/mL	Active	Active	Active	16 µg/mL	8 µg/mL	Active	Active	16 µg/mL	8 µg/mL	MIC [21]: 8 µg/mL; inhibition [22]: Active; MIC [23]: 16 µg/mL; Activity [24]: Active
H-LRRLRRRWWWRRRLRRL-NH2	Dose-dependent effect	Dose-dependent effect	Dose-dependent effect	4 µg/mL	Active	Dose-dependent effect	4 µg/mL	4 µg/mL	4 µg/mL	8 µg/mL	4 µg/mL	Active	Active	Active	8 µg/mL	8 µg/mL	Active	Active	8 µg/mL	4 µg/mL	MIC [21]: 4 µg/mL; inhibition [22]: Active; MIC [23]: 4 µg/mL; Activity [24]: Active
